# Assays:
# [1] = Plasma clearance in rat at 2 mg/kg, iv; format: ADME, organism-based; parameters: dose 2 mg/kg, route intravenous
# In short: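 Single intravenous dose of 2 mg/kg in rats. The formulation is typically 1 mg/mL in PEG400/ethanol/saline (70/20/10). Clearance values are averages from two or three animals. High is >3 L/h/kg (>70% liver blood flow) and low is <1.3 L/h/kg (<30%).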
# [2] = system: Human immunodeficiency virus 1; experiment: Antiviral activity against Human immunodeficiency virus 1 3B clinical isolate harboring L10I/K20R/M36I/G48V/ I62V/A71V/V82A/I93L protease mutant infected in human MT4 cells assessed as inhibition of viral replication; format: functional, organism-based
# In short: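 Each assay run in quadruplicate. Values are averages of at least two independent experiments, typically three to four. Cytotoxicity (CC50) was measured in parallel in MT4 cells.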
# [3] = system: Human immunodeficiency virus 1; experiment: Antiviral activity against wild type Human immunodeficiency virus 1 3B infected in human MT4 cells assessed as inhibition of viral replication; format: functional, organism-based
# In short: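 EC50 values are averages of at least two independent experiments (typically three to four), each run in quadruplicate. For the serum-shifted line, the same antiviral assay includes 50% human serum, used as a functional measure of plasma protein binding.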
# [4] = Bioavailability in rat at 100 mg/mL formulated with 25 mg/mL of polysorbate 20 and 9 mg/mL of NaCl in water administered intramuscularly measured after 1 month; format: ADME, organism-based; details: in vivo, im
# In short: (§1)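 Nanosuspension depot given by a single intramuscular injection in rats. Blood is sampled at regular intervals over two months. Absolute bioavailability is assessed after 1 month of sampling as ((AUC_IM × dose_IV)/(AUC_IV × dose_IM)) × 100, relative to intravenous dosing.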
# [5] = system: Human immunodeficiency virus 1; experiment: Antiviral activity against Human immunodeficiency virus 1 3B clinical isolate harboring L10I/I13V/M46I/I50V/L63P/L76V protease mutant infected in human MT4 cells assessed as inhibition of viral replication; format: functional, organism-based
# In short: (§2)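 Inhibition of replication in MT4 cells infected with protease-mutant HIV-1 clinical isolates, reported as EC50. Each assay run in quadruplicate. Values are averages of at least two independent experiments, typically three to four. Cytotoxicity (CC50) was measured in parallel in MT4 cells.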
# [6] = system: Human immunodeficiency virus 1; experiment: Selectivity ratio of EC50 for Human immunodeficiency virus 1 3B clinical isolate harboring L10I/I13V/M46I/I50V/L63P/L76V protease mutant to EC50 for wild type Human immunodeficiency virus 1 3B; format: functional
# [7] = Drug metabolism in human liver microsomes at 1 uM after 15 mins; format: ADME, Microsome; details: read-out: Drug metabolism
# In short: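 Human liver microsome incubation at 37 °C for 15 min with compound at 1 µM; turnover expressed as percent of compound metabolized.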
# [8] = system: Human immunodeficiency virus 1; experiment: Antiviral activity against wild type Human immunodeficiency virus 1 3B infected in human MT4 cells assessed as inhibition of viral replication in presence of 50% human serum
# [9] = system: Human immunodeficiency virus 1; experiment: Selectivity ratio of EC50 for Human immunodeficiency virus 1 3B clinical isolate harboring L10I/K20R/M36I/G48V/ I62V/A71V/V82A/I93L protease mutant to EC50 for wild type Human immunodeficiency virus 1 3B; format: functional
# [10] = Aqueous solubility of the compound in crystalline polymorphic form; format: physicochemical
# [11] = Cytotoxicity against human MT4 cells; format: cell-based
# [12] = system: Human immunodeficiency virus 1; experiment: Selectivity ratio of EC50 for Human immunodeficiency virus 1 3B clinical isolate harboring L10I/M46I/I64V/I84V/L90M/I93L protease mutant to EC50 for wild type Human immunodeficiency virus 1 3B; format: functional
# [13] = Bioavailability in rat at 50 mg/mL formulated with 12.5 mg/mL of poloxamer 338 and sucrose in water administered intramuscularly measured after 1 month; format: ADME, organism-based; details: in vivo, im; in short: as §1
# [14] = Bioavailability in rat at 50 mg/mL formulated with Vit-E TPGS in water administered intramuscularly measured after 1 month; format: ADME, organism-based; details: in vivo, im; in short: as §1
# [15] = system: Human immunodeficiency virus 1; experiment: Antiviral activity against Human immunodeficiency virus 1 3B clinical isolate harboring L10I/M46I/I64V/I84V/L90M/I93L protease mutant infected in human MT4 cells assessed as inhibition of viral replication; format: functional, organism-based; in short: as §2
smiles,measurement,setting,value
COC(=O)N[C@H](C(=O)N[C@@H](Cc1ccc(-c2ccc(OC)nc2)cc1)[C@@H](O)C[C@@H](Cc1ccccc1F)C(=O)N[C@H]1[C@H](C)CCC[C@H]1O)C(C)(C)C,clearance,[1],90 mL/min/kg
same,EC50,[2],0.5 nM
same,EC50,[3],0.8 nM
same,bioavailability at 1 month,[4],> 100%
same,EC50,[5],0.3 nM
same,Ratio EC50,[6],<1
same,"metabolised at 0.25 h, 1 µM",[7],99%
same,EC50,[8],2 nM
same,Ratio EC50,[9],<1
same,solubility,[10],< 100 µg/mL
same,CC50,[11],> 10000 nM
same,Ratio EC50,[12],<1
COC(=O)N[C@H](C(=O)N[C@@H](Cc1ccc(-c2ccc(OC)nc2)cc1)[C@@H](O)C[C@@H](Cc1ccccc1F)C(=O)N[C@H]1c2ccsc2CC[C@H]1O)C(C)(C)C,clearance,[1],80 mL/min/kg
same,EC50,[2],0.4 nM
same,EC50,[3],1.1 nM
same,EC50,[5],0.6 nM
same,Ratio EC50,[6],<1
same,"metabolised at 0.25 h, 1 µM",[7],91%
same,EC50,[8],3.7 nM
same,bioavailability at 1 month,[13],> 100%
same,bioavailability at 1 month,[14],100%
same,EC50,[15],0.9 nM
same,Ratio EC50,[9],<1
same,solubility,[10],< 100 µg/mL
same,CC50,[11],> 10000 nM
same,Ratio EC50,[12],<1

# Source: ChEMBL document CHEMBL2321652, “Design and synthesis of HIV-1 protease inhibitors for a long-acting injectable drug application” (Bioorg Med Chem Lett, 2013)
